This is one part of a sample in which hits are shown more often than they occur.
S100A4 inh HTS: blocks human S100A4 binding to myosin IIA peptide. P26447. S100A4/TAMRA-MyoIIA peptide fluorescence polarization. inhibition, % at 10.7 µM. 0.14% of 360,000 active;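 active means mean inhibition of at least 70% across replicates, with every replicate also reaching that level; inconclusive means mean inhibition reaches 70% but some replicates fall short; inactive means mean inhibition below 70%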
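Material: S100A4 monomer (human). Medium: Calcium-containing HEPES buffer, pH 7.2. Probe or stimulus: labelled myosin peptide probe, 5 nM. Compound dosing: one concentration per compound. Timing: polarization read 5 min after assay mix addition, stable 5–60 min. Benchmarks: DMSO as neutral control, TFP as positive control.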
FGF22 binding: FGF22 (human) thermal shift binding; Q9HCT0; recombinant FGF22 thermal shift, SYPRO orange fluorescence; percent of sucrose octasulfate shift, DMSO zero; activity (Tm shift, normalised), % at 9.99 µM; 1.5% of 340,000 active; AID 651658;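 active means mean Tm shift, scaled 0 neutral to 100 positive control, at about 1.3% or above, every replicate too, limit read from the data; inconclusive means no clear call, values can overlap the other calls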
ERp5 block: blocks human ERp5 reductase activity on insulin; AID 651711; inhibition, % at 9.99 µM; Q15084; 0.05% of 350,000 active; ERp5 insulin aggregation, absorbance 650 nm, 90 min;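 active means mean replicate inhibition above about 25%, with every replicate also reaching it, limit read from the data, passing the limit was not always enough; inconclusive means only one of those two criteria met; inactive means neither criterion met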
PDI turbidity: inhibitors of human protein disulfide isomerase | P07237 | inhibition, % at 10 µM | PDI insulin aggregation turbidity, A650, 90 min | 0.052% of 350,000 active;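 active means mean inhibition across replicates of 30% or more, whatever share of single replicates reach that level; inconclusive means mean inhibition below 30% while every single replicate reaches 30%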
ERAP1 inh: inhibitors of human ERAP1 aminopeptidase | Q9NZ08 | recombinant ERAP1, Leu-AMC fluorescence, 60 min | inhibition, % at 10.7 µM | 0.15% of 340,000 active | AID 652197;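 active means mean replicate inhibition of at least 30%, or all replicates individually reaching that 30% level; inactive means mean below 30% and not every replicate reaching it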;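 further: 0% = neutral control wells and 100% = L-leucinethiol positive control wells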
Target sequence (Q9NZ08 whole entry, looked up): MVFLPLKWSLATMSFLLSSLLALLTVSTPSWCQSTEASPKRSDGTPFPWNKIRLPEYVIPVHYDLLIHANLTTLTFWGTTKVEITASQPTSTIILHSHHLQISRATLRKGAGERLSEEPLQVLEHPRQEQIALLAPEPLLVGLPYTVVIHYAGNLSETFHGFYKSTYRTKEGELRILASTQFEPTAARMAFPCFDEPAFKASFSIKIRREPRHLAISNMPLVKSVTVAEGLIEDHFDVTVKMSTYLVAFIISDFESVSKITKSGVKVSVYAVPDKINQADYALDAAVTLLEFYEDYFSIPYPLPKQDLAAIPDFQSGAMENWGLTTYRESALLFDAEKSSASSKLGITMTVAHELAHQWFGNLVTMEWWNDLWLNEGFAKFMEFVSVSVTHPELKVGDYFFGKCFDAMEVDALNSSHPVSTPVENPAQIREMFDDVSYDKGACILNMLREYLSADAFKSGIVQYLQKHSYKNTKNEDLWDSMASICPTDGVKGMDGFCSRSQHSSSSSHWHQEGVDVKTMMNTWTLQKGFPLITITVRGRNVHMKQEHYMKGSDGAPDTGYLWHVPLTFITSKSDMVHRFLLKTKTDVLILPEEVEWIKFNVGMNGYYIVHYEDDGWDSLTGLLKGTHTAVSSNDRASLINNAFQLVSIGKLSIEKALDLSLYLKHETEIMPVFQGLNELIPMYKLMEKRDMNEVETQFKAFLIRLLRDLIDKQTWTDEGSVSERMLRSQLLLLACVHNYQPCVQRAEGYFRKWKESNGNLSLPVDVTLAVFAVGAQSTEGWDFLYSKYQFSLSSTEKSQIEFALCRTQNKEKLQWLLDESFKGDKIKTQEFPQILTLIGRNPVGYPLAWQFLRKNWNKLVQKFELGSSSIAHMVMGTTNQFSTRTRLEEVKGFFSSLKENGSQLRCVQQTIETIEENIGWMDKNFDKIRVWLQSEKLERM
* hit, by the source's call.

CCn1cc(CN2CCN(Cc3cccc(OC)c3)C(CCO)C2)c(C)n1 (configuration not stated) was read as S100A4 inh HTS 1, FGF22 binding 43*, ERp5 block 0, PDI turbidity -6 and ERAP1 inh -1.
C#CCOCCOCCOCCNc1nc(N2CCN(C(=O)[C@H](CCCCN)n3cc([C@@H](N)C(C)CC)nn3)CC2)nc(N2CCN(C(=O)[C@H](Cc3cc4ccccc4[nH]3)n3cc([C@@H](N)CC(C)C)nn3)CC2)n1 (some centres not stated) was read as PDI turbidity 44*.
CNC[C@@H]1Oc2ccc(NC(=O)Cc3cn(C)c4ccccc34)cc2CC(=O)N([C@H](C)CO)C[C@H]1C was read as S100A4 inh HTS -14, FGF22 binding 0, ERp5 block -4 and ERAP1 inh -2.
For C/C=C/c1ccc2c(c1)O[C@H](CN(C)C(=O)Nc1ccc(C(F)(F)F)cc1)[C@H](C)CN([C@H](C)CO)S2(=O)=O the results were S100A4 inh HTS -2, FGF22 binding 1.8*, ERp5 block 14 and ERAP1 inh 0.
`CCOc1ccc(N=C2NC(=O)S/C2=C\c2ccc(OC)cc2)cc1` gave PDI turbidity -5.
`CC1CCN(C(=O)c2[nH]cnc2C(=O)N[C@@H](C)C(=O)OCc2ccccc2)CC1` gave S100A4 inh HTS 138*, FGF22 binding 0, ERp5 block 0 and PDI turbidity 9.
For CCN1CCN(C(C(=O)NC2CCCCC2)c2ccnc3ccccc23)CC1 (configuration not stated) the results were S100A4 inh HTS 5, FGF22 binding 0, ERp5 block 6 and ERAP1 inh -2.
For Cc1ccc(CSCC(=O)Nc2ccccc2F)cc1 the results were S100A4 inh HTS 5, FGF22 binding 43*, ERp5 block -2, PDI turbidity 9 and ERAP1 inh 2.
`CC(C)Sc1nnc([C@H](Cc2c[nH]c3ccccc23)NC(=O)OC(C)(C)C)o1` gave PDI turbidity 44*.
CCN(CC(=O)NCc1cccs1)C(=O)CCOc1ccccc1C was read as S100A4 inh HTS -13, FGF22 binding 0, ERp5 block -8, PDI turbidity 1 and ERAP1 inh -3.
Screening Cc1nnsc1C(=O)N1CCCC(Nc2ccc(F)c(F)c2)C1 (configuration not stated) returned S100A4 inh HTS -6, FGF22 binding 57*, ERp5 block -1, PDI turbidity -5 and ERAP1 inh 2.
For Cc1ccc(/C=C/C(=O)O)cc1S(=O)(=O)NCCCC(=O)O the results were PDI turbidity 3.
`COc1cccc(C2=NOC(C(=O)NC3CCCCC3)C2)c1` (configuration not stated) gave PDI turbidity -2.
For C[C@@H]1CN([C@H](C)CO)S(=O)(=O)c2ccc(C#C[C@@H](C)O)cc2O[C@@H]1CN(C)C(=O)C1CC1 the results were S100A4 inh HTS 121*, FGF22 binding 0, ERp5 block 0 and ERAP1 inh 0.
Screening C=CC#CC1(O)CC(C)[N+](C)(C)CC1C (configuration not stated) returned S100A4 inh HTS 2, FGF22 binding 0, ERp5 block 0, PDI turbidity -3 and ERAP1 inh 106*.
Screening CCCCNCCCOc1ccc(C)cc1Br returned S100A4 inh HTS -4, FGF22 binding 44*, ERp5 block -1, PDI turbidity -1 and ERAP1 inh -1.
For Cc1noc(NS(=O)(=O)c2ccc(NC(=O)/C=C/c3ccc(C(C)C)cc3)cc2)c1C the results were S100A4 inh HTS 0, FGF22 binding 1.4*, ERp5 block -3, PDI turbidity 3 and ERAP1 inh 3.
Screening CN1C(C(=O)Nc2cccc(O)c2)=CC(c2cccs2)=NS1(=O)=O returned S100A4 inh HTS -3, FGF22 binding 0, ERp5 block 2 and ERAP1 inh 1.
`Cc1nn(C)cc1CNC(=O)c1ccc(F)cc1` gave S100A4 inh HTS 5, FGF22 binding 0, ERp5 block 2, PDI turbidity -13 and ERAP1 inh 0.
For COc1ccccc1CN(C)c1ccc(S(=O)(=O)N2CCN(C)CC2)cn1 the results were S100A4 inh HTS -2, FGF22 binding 0, ERp5 block 31*, PDI turbidity 24 and ERAP1 inh 0.
For CC(C)CC(OC(=O)c1nsc(Cl)c1Cl)C(=O)NCC1CCCO1 (configuration not stated) the results were S100A4 inh HTS -10, FGF22 binding 0, ERp5 block 2, PDI turbidity 0 and ERAP1 inh 2.
`CC(=O)Nc1cnc(-c2cccc(C(=O)N(C)C)c2)cn1` gave S100A4 inh HTS -5, FGF22 binding 0, ERp5 block 1, PDI turbidity 6 and ERAP1 inh 4.
CS(=O)(=O)N(CC(=O)Nc1ccccc1C(=O)N1CCOCC1)c1ccc2c(c1)OCO2 was read as PDI turbidity 3.
`CC1CN(S(=O)(=O)c2cccc(C(=O)NCCc3ccc(S(N)(=O)=O)cc3)c2)CC(C)O1` (configuration not stated) gave S100A4 inh HTS -1, FGF22 binding 43*, ERp5 block 16, PDI turbidity -2 and ERAP1 inh 0.
Screening O=C(NCc1ccccc1)C1CCN(S(=O)(=O)N2CCOCC2)CC1 returned PDI turbidity -11.
COc1ccc(OC)c(N=Nc2c(O)c3ccccc3[nH]c2=O)c1 was read as S100A4 inh HTS -5, FGF22 binding 43*, ERp5 block 4, PDI turbidity -2 and ERAP1 inh 0.
`Cc1cccc(NC(=O)Nc2ccc(Cl)cc2)n1` gave S100A4 inh HTS -2, FGF22 binding 0, ERp5 block 2, PDI turbidity -4 and ERAP1 inh 0.
For O=C(CNC(=O)c1ccccc1Br)N/N=C/c1ccccc1O the results were S100A4 inh HTS 3, FGF22 binding 43*, ERp5 block -7, PDI turbidity -3 and ERAP1 inh 1.
For CC1CCCC(NC(=O)CNC(=S)N(Cc2ccccc2)Cc2cccs2)C1C (configuration not stated) the results were S100A4 inh HTS -2, FGF22 binding 0, ERp5 block 1, PDI turbidity 11 and ERAP1 inh -1.
`CC(C)C[C@H](NC(=O)Nc1cccc(Br)c1)C(=O)O` gave S100A4 inh HTS 5, FGF22 binding 44*, ERp5 block 0, PDI turbidity -10 and ERAP1 inh 0.
For CCc1nnc(NC(=O)CSc2n[nH]c(-c3ccccc3O)n2)s1 the results were S100A4 inh HTS -2, FGF22 binding 1.8*, ERp5 block -8, PDI turbidity -3 and ERAP1 inh -1.
